Laboratory results published in ChEMBL document CHEMBL1140375, “Selective inhibitors of the serine protease plasmin: probing the S3 and S3' subsites using a combinatorial library” (J Med Chem, 2005).
Starred links: 1 amine or outer side, 2 acyl side, 3 side chain; linkers in the order of their positions; H or OH if unused. Non-standard residues stand in square brackets, D forms with d. Residues, ends and D or L forms follow the SMILES beside them. *: point of attachment. Gly(2S-L-tryptophyl) = N[C@H](C(=O)O)C(=O)[C@@H](N)Cc1c[nH]c2ccccc12; X1 = O=C1[C@@H](CCC(=O)[*:2])CCC[C@H]1N[*:1]; Cbz = O=C(OCc1ccccc1)*

How the values were obtained:
Plasminogen = Plasminogen (Homo sapiens, UniProt P00747); assay: Inhibitory concentration against plasmin
Summary of the method: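 Plasmin is cleaving D-Val-Leu-Lys-pNA, kept constant at its measured KM (167 μM). Reactions were run at 25 °C in 50 mM sodium phosphate buffer, pH 7.4, containing 10% DMSO final. Initial velocity was read as p-nitroaniline release at 405 nm between 30 and 120 s post-mixing. IC50 was determined from inhibited versus uninhibited rates.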

Plasma kallikrein = Plasma kallikrein (Homo sapiens, UniProt P03952); assay: Inhibitory concentration against kallikrein
Serine protease 1 = Serine protease 1 (Homo sapiens, UniProt P07477); assay: Inhibitory concentration against trypsin
Summary of the method: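 For trypsin, the substrate was D-Phe-Pip-Arg-pNA at its KM of 122 μM. Assays were run at 25 °C in 50 mM sodium phosphate pH 7.4 with 10% DMSO final. Initial rates came from the 405 nm p-nitroaniline signal over 30–120 s after mixing. IC50 values came from comparing rates with and without inhibitor.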

Prothrombin = Prothrombin (Homo sapiens, UniProt P00734); assay: Inhibitory concentration against thrombin
Summary of the method: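 Thrombin is tested against chromogenic D-Phe-Pip-Arg-pNA at its KM, measured as 45 μM. Conditions were 50 mM sodium phosphate (pH 7.4), 10% DMSO final, 25 °C. p-Nitroaniline formation was followed at 405 nm from 30 to 120 s after mixing to give initial rates, from which IC50 was obtained.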

Plasminogen, sequence (P00747 97-580 limits assumed): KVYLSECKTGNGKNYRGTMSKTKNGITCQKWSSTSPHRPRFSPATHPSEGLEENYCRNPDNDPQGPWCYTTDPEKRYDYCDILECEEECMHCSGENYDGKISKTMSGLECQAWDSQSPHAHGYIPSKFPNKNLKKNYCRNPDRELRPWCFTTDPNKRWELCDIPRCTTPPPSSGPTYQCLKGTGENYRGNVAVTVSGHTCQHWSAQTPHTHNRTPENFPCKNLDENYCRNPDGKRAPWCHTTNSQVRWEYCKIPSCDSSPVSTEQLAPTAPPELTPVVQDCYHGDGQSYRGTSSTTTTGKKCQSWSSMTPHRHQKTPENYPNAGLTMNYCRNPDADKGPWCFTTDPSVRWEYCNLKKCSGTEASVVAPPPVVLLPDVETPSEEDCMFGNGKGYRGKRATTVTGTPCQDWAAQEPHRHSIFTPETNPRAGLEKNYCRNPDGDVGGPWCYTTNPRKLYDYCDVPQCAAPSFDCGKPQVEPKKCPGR
Plasminogen, sequence (P00747 581-810 limits assumed): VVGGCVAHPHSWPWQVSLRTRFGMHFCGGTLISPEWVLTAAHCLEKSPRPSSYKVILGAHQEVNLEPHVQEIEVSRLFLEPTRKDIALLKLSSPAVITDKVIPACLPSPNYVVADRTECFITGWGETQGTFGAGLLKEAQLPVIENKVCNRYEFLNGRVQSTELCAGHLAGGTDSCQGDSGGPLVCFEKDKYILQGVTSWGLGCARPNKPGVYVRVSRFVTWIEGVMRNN
Plasma kallikrein, sequence (P03952 20-390 limits assumed): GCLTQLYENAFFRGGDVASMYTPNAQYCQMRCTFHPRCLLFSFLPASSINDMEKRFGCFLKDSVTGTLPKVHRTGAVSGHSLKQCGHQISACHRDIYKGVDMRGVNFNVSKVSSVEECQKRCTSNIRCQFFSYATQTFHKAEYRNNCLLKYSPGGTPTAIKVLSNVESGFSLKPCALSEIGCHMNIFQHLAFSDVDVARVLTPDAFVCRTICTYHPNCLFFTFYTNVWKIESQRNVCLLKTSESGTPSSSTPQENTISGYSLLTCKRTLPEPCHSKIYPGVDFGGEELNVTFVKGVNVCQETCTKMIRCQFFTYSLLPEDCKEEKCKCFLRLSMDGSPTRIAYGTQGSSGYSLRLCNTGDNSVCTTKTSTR
Plasma kallikrein, sequence (P03952 391-638 limits assumed): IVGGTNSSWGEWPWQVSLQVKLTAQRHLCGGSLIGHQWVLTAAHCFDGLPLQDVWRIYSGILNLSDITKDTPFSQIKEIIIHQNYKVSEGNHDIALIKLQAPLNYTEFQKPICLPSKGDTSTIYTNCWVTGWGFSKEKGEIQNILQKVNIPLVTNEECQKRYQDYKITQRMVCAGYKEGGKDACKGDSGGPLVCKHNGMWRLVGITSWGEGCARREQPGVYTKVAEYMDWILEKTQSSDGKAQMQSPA
Serine protease 1, sequence (P07477 whole entry): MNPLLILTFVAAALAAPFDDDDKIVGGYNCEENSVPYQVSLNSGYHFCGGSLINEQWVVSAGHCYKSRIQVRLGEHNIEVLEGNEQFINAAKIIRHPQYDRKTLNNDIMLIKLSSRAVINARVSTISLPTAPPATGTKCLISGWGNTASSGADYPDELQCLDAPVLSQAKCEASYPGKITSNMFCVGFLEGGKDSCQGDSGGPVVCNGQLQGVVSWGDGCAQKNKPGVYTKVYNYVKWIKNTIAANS

Structure (SMILES)	IC50 (Plasminogen)	IC50 (Plasma kallikrein)	IC50 (Serine protease 1)	IC50 (Prothrombin)
CC[C@H](C)[C@H](N)C(=O)[C@H](NC(=O)[C@@H](NC(=O)CC[C@H]1CCC[C@@H](NC(=O)[C@@H](NC(=O)[C@@H](NC(=O)OCc2ccccc2)C(=O)[C@@H](N)Cc2c[nH]c3ccccc23)C(=O)[C@@H](N)Cc2c[nH]c3ccccc23)C1=O)C(=O)[C@@H](N)Cc1c[nH]c2ccccc12)C(=O)OC	13.5 µM	–	–	–
COC(=O)[C@@H](NC(=O)[C@@H](NC(=O)CC[C@H]1CCC[C@@H](NC(=O)[C@@H](NC(=O)[C@@H](NC(=O)OCc2ccccc2)C(=O)[C@@H](N)Cc2c[nH]c3ccccc23)C(=O)[C@@H](N)Cc2c[nH]c3ccccc23)C1=O)C(=O)[C@@H](N)Cc1c[nH]c2ccccc12)C(=O)[C@@H](N)Cc1c[nH]c2ccccc12 (Cbz-[Gly(2S-L-tryptophyl)][Gly(2S-L-tryptophyl)][X1][Gly(2S-L-tryptophyl)][Gly(2S-L-tryptophyl)]-OMe)	3.6 µM	–	–	–
COC(=O)[C@@H](NC(=O)[C@@H](NC(=O)CC[C@H]1CCC[C@@H](NC(=O)[C@@H](NC(=O)[C@@H](NC(=O)OCc2ccccc2)C(=O)[C@@H](N)Cc2c[nH]c3ccccc23)C(=O)[C@@H](N)Cc2c[nH]c3ccccc23)C1=O)C(=O)[C@@H](N)Cc1c[nH]c2ccccc12)C(=O)[C@H](C)N	6.6 µM	–	–	–
COC(=O)[C@@H](NC(=O)[C@@H](NC(=O)CC[C@H]1CCC[C@@H](NC(=O)[C@@H](NC(=O)[C@@H](NC(=O)OCc2ccccc2)C(=O)[C@@H](N)Cc2c[nH]c3ccccc23)C(=O)[C@@H](N)Cc2c[nH]c3ccccc23)C1=O)C(=O)[C@@H](N)Cc1c[nH]c2ccccc12)C(=O)[C@@H](N)C(C)C	14.1 µM	–	–	–

The next compounds have a lower IC50 (Plasminogen) than those just listed; values first:

IC50 (Plasminogen)	IC50 (Plasma kallikrein)	IC50 (Serine protease 1)	IC50 (Prothrombin)	Structure (SMILES)
3.3 µM	–	–	–	COC(=O)[C@@H](NC(=O)[C@@H](NC(=O)CC[C@H]1CCC[C@@H](NC(=O)[C@@H](NC(=O)[C@@H](NC(=O)OCc2ccccc2)C(=O)[C@@H](N)Cc2c[nH]c3ccccc23)C(=O)[C@@H](N)Cc2c[nH]c3ccccc23)C1=O)C(=O)[C@@H](N)Cc1c[nH]c2ccccc12)C(=O)[C@@H](N)Cc1ccccc1
2.7 µM	> 400 µM	> 400 µM	> 400 µM	COC(=O)[C@@H](NC(=O)[C@@H](NC(=O)CC[C@H]1CCC[C@@H](NC(=O)[C@@H](NC(=O)[C@@H](NC(=O)OCc2ccccc2)C(=O)[C@@H](N)Cc2c[nH]c3ccccc23)C(=O)[C@@H](N)Cc2c[nH]c3ccccc23)C1=O)C(=O)[C@@H](N)Cc1c[nH]c2ccccc12)C(=O)[C@@H](N)Cc1ccc(O)cc1
3.2 µM	–	–	–	COC(=O)[C@@H](NC(=O)[C@@H](NC(=O)CC[C@H]1CCC[C@@H](NC(=O)[C@@H](NC(=O)[C@@H](NC(=O)OCc2ccccc2)C(=O)[C@@H](N)Cc2c[nH]c3ccccc23)C(=O)[C@@H](N)Cc2c[nH]c3ccccc23)C1=O)C(=O)[C@@H](N)Cc1c[nH]c2ccccc12)C(=O)[C@@H](N)CC(C)C
